Key:
human CD137 = human CD137 (Homo sapiens, UniProt Q07011); assay type: cell-based; settings: co-culture with 4T1 cells overexpressing mouse Nectin-4, 6 hours
MC38-Nectin-4 tumors = assay: Pharmacodynamics in MC38-Nectin-4 tumors; assay type: in vivo, mouse; settings: 144 hours
Outline: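 C57BL/6J-hCD137 mice bore MC38-Nectin-4 tumors. Tumors were harvested 24, 48, 96 and 144 h after test compound 5 mg/kg at 0 and 24 h. Controls were harvested at 144 h: vehicle, a non-CD137-binding analogue (same schedule), or anti-CD137 agonist antibody 2 mg/kg every 3 days. Tumors were assessed by IHC (mouse CD8) and NanoString mRNA profiling.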

Chain of human CD137 (Q07011 24-255): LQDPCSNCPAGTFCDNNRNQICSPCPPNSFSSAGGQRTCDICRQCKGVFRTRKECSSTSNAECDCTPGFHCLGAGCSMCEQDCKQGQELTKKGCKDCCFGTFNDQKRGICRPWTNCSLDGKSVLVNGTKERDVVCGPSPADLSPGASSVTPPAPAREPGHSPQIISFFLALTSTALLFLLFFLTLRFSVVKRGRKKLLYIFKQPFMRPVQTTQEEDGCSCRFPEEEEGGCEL

anti-CD137 antibody agonist: anti-human 4-1BB therapeutic antibody, urelumab, Creative Biolabs Cat. No. TAB-179
CD137 agonism (reporter activity) (human CD137): induced CD137 agonism in a Nectin-4-independent manner
reprogramming of the tumor immune microenvironment (mRNA profiling) (MC38-Nectin-4 tumors): to lesser extent
T cell infiltrates in tumor (CD8 IHC) (MC38-Nectin-4 tumors; BT7480 or NB-BCY 5 mg/kg at 0 and 24 hours, anti-CD137 antibody agonist 2 mg/kg): increased
